Screening results: PubChem BioAssay, The Scripps Research Institute Molecular Screening Center
PRMT1 FP inh: PRMT1 (human) inhibition, primary screen; recombinant PRMT1, activity-based probe fluorescence polarization; Q99873; 370,000 compounds, 1.3% hits; AID 652257; inhibition, % at 2.79 µM;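 active means inhibition above about 21% made by adding two undisclosed values, limit read from the data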
HTRA1 inhibitor: blocks human HTRA1 serine peptidase | Q92743 | recombinant HTRA1, FP-rhodamine activity-based probe, fluorescence polarization | inhibition, % at 5.96 µM | 340,000 compounds, 0.5% hits | AID 504803; in the data active means inhibition above about 36%;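 further: 0% = enzyme with DMSO and 100% = wells lacking enzyme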
mABHD4 FP: inhibitors of mouse ABHD4. AID 720543. purified mABHD4, FP-Rh probe fluorescence polarization. inhibition, % at 8.92 µM. 370,000 compounds, 0.54% hits. Q8VD66;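 active means inhibition exceeding the mean over every tested compound plus 3 SD, cut at about 30% in these data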;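 further: 0% = plate median of compound wells and 100% = S159A mutant with DMSO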
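Test system: mABHD4 protein; Read-out basis: % inhibition; Incubation: 45 min + 60 min at 25 °C; Repeats: single replicate; Technique: fluorescence polarization with parallel and perpendicular emission, 525/598 nm; Compound: 8.92 µM, single dose; Benchmarks: full inhibition S159A mutant plus DMSO, zero as sample-well median.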
SIAE inh: blocks human sialic acid acetylesterase; Q9HAT2; SIAE FP-Rh probe binding, fluorescence polarization; inhibition, % at 9.66 µM; 370,000 compounds, 0.69% hits; AID 1053197;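 active means inhibition above a cutoff: mean of compounds within the control limits plus 3 SD of those, cut at about 17% in these data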;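 further: 0% = plate median of compound wells and 100% = probe without SIAE protein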
TCR CD3 inh: inhibitors of human TCR-CD3 interaction; TAMRA-labeled TCR probe fluorescence, biochemical; inhibition, % at 9.4 µM; 360,000 compounds, 0.37% hits; AID 651800; in the data active means inhibition above about 19%;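 further: recombinant mutant TCR 2C K166C tagged with TAMRA read by polarization; 0% = receptor in buffer alone and 100% = receptor with positive control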
PAD4 FP inh: PAD4 (human) enzyme inhibition. Q9UM07. recombinant PAD4, RCA probe fluorescence polarization. inhibition, % at 6.36 µM. 330,000 compounds, 0.41% hits;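 active means percent inhibition above a cutoff equal to the mean of all tested compounds plus 3 SD, cut at about 15% in these data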;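 further: 0% = PAD4 with RCA probe and DMSO and 100% = probe without PAD4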
Target sequence (Q9UM07 whole entry, looked up): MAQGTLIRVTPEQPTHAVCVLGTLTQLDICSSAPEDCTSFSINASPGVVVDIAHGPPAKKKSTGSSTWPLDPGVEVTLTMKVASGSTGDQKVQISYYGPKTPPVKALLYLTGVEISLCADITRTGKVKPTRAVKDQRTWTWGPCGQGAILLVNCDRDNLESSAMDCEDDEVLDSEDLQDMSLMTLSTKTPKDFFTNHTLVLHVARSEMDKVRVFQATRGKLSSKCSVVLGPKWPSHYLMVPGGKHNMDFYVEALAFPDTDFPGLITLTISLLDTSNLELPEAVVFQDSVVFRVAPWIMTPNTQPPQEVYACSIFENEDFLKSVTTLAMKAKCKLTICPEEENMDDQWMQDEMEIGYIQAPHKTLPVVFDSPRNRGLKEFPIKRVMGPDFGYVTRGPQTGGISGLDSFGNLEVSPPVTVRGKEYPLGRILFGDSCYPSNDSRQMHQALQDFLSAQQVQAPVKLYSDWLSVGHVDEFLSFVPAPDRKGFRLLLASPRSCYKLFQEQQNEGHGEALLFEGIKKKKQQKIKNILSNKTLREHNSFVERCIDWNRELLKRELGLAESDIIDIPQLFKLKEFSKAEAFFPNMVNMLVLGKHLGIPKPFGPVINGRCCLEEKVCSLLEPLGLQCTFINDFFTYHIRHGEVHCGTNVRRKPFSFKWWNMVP
HTRA1 conf: HTRA1 (human) inhibition, confirmation; shares compounds with HTRA1 inhibitor; 1,600 compounds, 66% hits; recombinant HTRA1, FP-rhodamine activity-based probe, fluorescence polarization; inhibition, % at 5.96 µM;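 active means mean inhibition over three repeats above a set limit taken from the earlier primary screen, cut at about 37% in these data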;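 further: 0% = HTRA1 with DMSO and 100% = wells lacking HTRA1; inhibitors block probe binding so polarization drops and inhibition rises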
PRMT1 confirm: confirmation of human PRMT1 inhibitors. shares compounds with PRMT1 FP inh. recombinant His-PRMT1, activity-based probe fluorescence polarization. inhibition, % at 2.79 µM. 3,300 compounds, 42% hits. AID 687036;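 active means mean inhibition across replicates above the hit cutoff derived for the earlier primary screen, cut at about 22% in these data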
mABHD4 conf: confirmation of mouse ABHD4 inhibitors | inhibition, % at 8.92 µM | 1,800 compounds, 55% hits | shares compounds with mABHD4 FP | purified mABHD4, FP-Rh probe fluorescence polarization;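 active means mean inhibition across replicates above the hit cutoff set in the primary screen, cut at about 30% in these data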;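 further: 0% = wild-type ABHD4 with DMSO and 100% = catalytically dead S159A mutant with DMSO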
Starred values were filed as active, the others as inactive. Hits are enriched below; roughly 2.9% of the tested compounds scored in any of these assays.

Results for COc1ccc(CCc2nnc(N)s2)cc1OC ?
PRMT1 FP inh: 0.6; HTRA1 inhibitor: -15.9; mABHD4 FP: 1.0; SIAE inh: 4.4; TCR CD3 inh: 3.3; PAD4 FP inh: 2.7

Results for CCCCNC(=O)NS(=O)(=O)c1ccc(NC(=O)CSc2nnc(-c3cccs3)n2-c2ccc(OC)cc2)cc1 ?
PRMT1 FP inh: 1.1; mABHD4 FP: -7.2; SIAE inh: -9.7

How did C=CCn1c(SCC(=O)c2ccc(O)c(O)c2)nnc1-c1ccc(OC)cc1 do in these assays?
PRMT1 FP inh: 10.1; HTRA1 inhibitor: 55.7*; mABHD4 FP: 37.7*; SIAE inh: 15.0; TCR CD3 inh: 10.0; PAD4 FP inh: 3.4; HTRA1 conf: 79.1*; mABHD4 conf: 13.4

What do the screens show for `Cc1cc(O)c(N=Cc2cc3c(cc2[N+](=O)[O-])OCO3)cc1C`?
PRMT1 FP inh: 25.3*; HTRA1 inhibitor: 51.7*; mABHD4 FP: 45.0*; SIAE inh: 8.4; TCR CD3 inh: -7.4; PAD4 FP inh: -5.3; HTRA1 conf: 6.4; PRMT1 confirm: 22.4*; mABHD4 conf: 20.7

How did CCCCOc1ccc(C(=O)NC2CCCCN(Cc3ccc(Cl)cc3)C2=O)cc1 (stereo not given) do in these assays?
PRMT1 FP inh: -1.4; mABHD4 FP: -16.9; SIAE inh: -10.9

What do the screens show for `C[n+]1c(-c2ccccc2)cc2c(=Cc3ccc([N+](=O)[O-])cc3)c3ccccc3n21`?
PRMT1 FP inh: 2.6; HTRA1 inhibitor: 80.0*; mABHD4 FP: 31.2*; SIAE inh: 4.4; TCR CD3 inh: -5.2; HTRA1 conf: 24.7; mABHD4 conf: 37.9*

How did C=CCn1c(SCC(=O)c2ccc(O)c(O)c2)nnc1-c1ccc(C)cc1 do in these assays?
PRMT1 FP inh: 7.3; HTRA1 inhibitor: 60.1*; mABHD4 FP: 33.5*; SIAE inh: 10.8; TCR CD3 inh: -1.0; PAD4 FP inh: 4.3; HTRA1 conf: 66.2*; mABHD4 conf: 22.6

What do the screens show for `COc1ccc(N2CCN(CC(=O)c3ccccc3)CC2)cc1`?
PRMT1 FP inh: 3.2; HTRA1 inhibitor: -1.1; mABHD4 FP: 2.2; SIAE inh: 14.1; TCR CD3 inh: 3.1; PAD4 FP inh: -0.2

What do the screens show for `Oc1cc(O)cc(/C=C/c2ccc(O)c(O)c2)c1`?
PRMT1 FP inh: 14.8; HTRA1 inhibitor: 38.5*; mABHD4 FP: 32.1*; SIAE inh: 2.1; TCR CD3 inh: 14.4; PAD4 FP inh: 0.1; HTRA1 conf: 36.5*; mABHD4 conf: 26.7

What do the screens show for `CN(Cc1cccs1)C(=O)c1ccc(S(=O)(=O)N2CCCCC2)cc1`?
PRMT1 FP inh: 1.1; HTRA1 inhibitor: 8.9; mABHD4 FP: -1.9; SIAE inh: 2.0; TCR CD3 inh: -5.5; PAD4 FP inh: 2.8

What do the screens show for `COC[C@H]1CCCN1c1ccc2c(c1)O[C@H](C)CCN(C1CC1)S2(=O)=O`?
PRMT1 FP inh: 6.0; mABHD4 FP: 3.8; SIAE inh: -3.5

What do the screens show for `Oc1cc(Br)ccc1C=Nc1ccc(N2CCCCC2)cc1`?
PRMT1 FP inh: 3.1; HTRA1 inhibitor: 52.5*; mABHD4 FP: 36.3*; SIAE inh: 2.9; TCR CD3 inh: 5.1; PAD4 FP inh: 9.8; HTRA1 conf: 14.2; mABHD4 conf: 12.8

What do the screens show for `COc1ccccc1N=Nc1ccc(O)c2ncccc12`?
PRMT1 FP inh: 2.2; HTRA1 inhibitor: 80.6*; mABHD4 FP: 38.0*; SIAE inh: 14.6; TCR CD3 inh: 1.7; PAD4 FP inh: -6.0; HTRA1 conf: 62.5*; mABHD4 conf: 36.5*

How did Cn1c2ccccc2c2ccc3c(c21)C(=O)C=CC3=O do in these assays?
PRMT1 FP inh: 10.2; HTRA1 inhibitor: 40.2*; mABHD4 FP: 42.0*; SIAE inh: -2.1; TCR CD3 inh: 8.4; HTRA1 conf: 63.1*; mABHD4 conf: 72.0*

How did Cc1ccc(SCc2cc(=O)c3c(=O)n(-c4ccccc4)[nH]c3[nH]2)cc1 do in these assays?
PRMT1 FP inh: 22.3*; HTRA1 inhibitor: 56.0*; mABHD4 FP: 54.4*; SIAE inh: 16.1; TCR CD3 inh: 2.2; PAD4 FP inh: 1.6; HTRA1 conf: 8.4; mABHD4 conf: 34.5*

How did O=C1C2C3C=CC(C4CC34)C2C(=O)N1Cc1ccccc1 (stereo not given) do in these assays?
PRMT1 FP inh: 1.6; HTRA1 inhibitor: 0.7; mABHD4 FP: 6.8; SIAE inh: 3.5; TCR CD3 inh: -5.9; PAD4 FP inh: -16.8

How did CCOC(=O)C=Nc1c(N)n(C)c(=O)n(C)c1=O do in these assays?
PRMT1 FP inh: 5.2; HTRA1 inhibitor: -8.6; mABHD4 FP: 0.4; SIAE inh: -0.1; TCR CD3 inh: -3.5; PAD4 FP inh: -3.1

What do the screens show for `N#C/C(=C/c1ccc(O)c(O)c1)C(=O)NCc1ccc(Cl)cc1`?
PRMT1 FP inh: 11.2; HTRA1 inhibitor: 80.7*; mABHD4 FP: 50.7*; SIAE inh: 4.9; TCR CD3 inh: 3.7; PAD4 FP inh: -1.7; HTRA1 conf: 86.8*; mABHD4 conf: 37.2*

How did Cc1ccc(N2NC(=O)/C(=C\c3cc4c(cc3[N+](=O)[O-])OCO4)C2=O)cc1C do in these assays?
PRMT1 FP inh: 23.8*; HTRA1 inhibitor: 62.7*; mABHD4 FP: 46.7*; SIAE inh: 16.7; TCR CD3 inh: -0.8; PAD4 FP inh: -1.2; HTRA1 conf: 37.4*; mABHD4 conf: 47.0*

What do the screens show for `Cc1ccc(O)c(N=Cc2cc(Cc3ccccc3)cc([N+](=O)[O-])c2O)c1`?
PRMT1 FP inh: 12.0; HTRA1 inhibitor: 57.9*; mABHD4 FP: 34.9*; SIAE inh: -5.6; TCR CD3 inh: 5.5; HTRA1 conf: 60.7*; mABHD4 conf: 15.6

Results for COC(=O)c1cc2c(c3c4ccccc4n(S(C)(=O)=O)c13)C(=O)N(Cc1ccccc1)C2 ?
PRMT1 FP inh: 1.5; mABHD4 FP: 19.8; SIAE inh: 5.1; TCR CD3 inh: -2.3

What do the screens show for `COC(=O)C1=C(C)N(Cc2ccccc2C(F)(F)F)C(=NCc2ccccc2)NC1c1cccc(F)c1` (stereo not given)?
PRMT1 FP inh: 7.2; mABHD4 FP: 4.0; SIAE inh: -7.8; TCR CD3 inh: 3.4

What do the screens show for `COC(=O)[C@]12C[C@H](CC(=O)N3CCCC3)C(=O)N(CCC3=CCCCC3)C1=C[C@H](C(C)C)O[C@@H]2C1CC1`?
PRMT1 FP inh: -1.2; mABHD4 FP: 6.1; SIAE inh: -4.4

What do the screens show for `CCc1cccc(CC)c1NC(=O)c1cccc(NC(=O)c2ccccc2)c1`?
PRMT1 FP inh: -0.3; HTRA1 inhibitor: -29.8; mABHD4 FP: -6.7; SIAE inh: 10.1; TCR CD3 inh: 0.5; PAD4 FP inh: -1.0
